Test results as given in ChEMBL document CHEMBL3785089, “Design and Synthesis of Irreversible Analogues of Bardoxolone Methyl for the Identification of Pharmacologically Relevant Targets and Interaction Sites” (J Med Chem, 2016).
Active and inactive are the calls of the source. The calls are words filed in the database; no cut-off is given here.

How the values were obtained:
[1] = target: Kelch-like ECH-associated protein 1 (Mus musculus) (UniProt Q9Z2X8); assay: Binding affinity to recombinant mouse poly His-tagged Keap1 expressed in Escherichia coli assessed as chemical modification of Cys-257 residue incubated up to 24 hrs by LC-MS/MS analysis
Outline: (§1)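 Recombinant His-tagged protein (human GSTP1 or mouse Keap1) purified by nickel affinity and incubated on-bead with the stated molar excess of compound for up to 24 h, pH 8.4, 37 °C. Free cysteines capped with 55 mM iodoacetamide for 15 min, trypsin digest overnight at 37 °C, LC-MS/MS detection of adduct mass shifts on peptide y/b ions.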

[2] = target: T1, Nuclear factor erythroid 2-related factor 2 (Rattus norvegicus) (UniProt O54968); assay: Stabilization of NRF2 in rat H42E cells expressing ARE8L at 0.01 to 30 nM after 1 hr by Western blot analysis; format: cell-based
T1 sequence (whole entry): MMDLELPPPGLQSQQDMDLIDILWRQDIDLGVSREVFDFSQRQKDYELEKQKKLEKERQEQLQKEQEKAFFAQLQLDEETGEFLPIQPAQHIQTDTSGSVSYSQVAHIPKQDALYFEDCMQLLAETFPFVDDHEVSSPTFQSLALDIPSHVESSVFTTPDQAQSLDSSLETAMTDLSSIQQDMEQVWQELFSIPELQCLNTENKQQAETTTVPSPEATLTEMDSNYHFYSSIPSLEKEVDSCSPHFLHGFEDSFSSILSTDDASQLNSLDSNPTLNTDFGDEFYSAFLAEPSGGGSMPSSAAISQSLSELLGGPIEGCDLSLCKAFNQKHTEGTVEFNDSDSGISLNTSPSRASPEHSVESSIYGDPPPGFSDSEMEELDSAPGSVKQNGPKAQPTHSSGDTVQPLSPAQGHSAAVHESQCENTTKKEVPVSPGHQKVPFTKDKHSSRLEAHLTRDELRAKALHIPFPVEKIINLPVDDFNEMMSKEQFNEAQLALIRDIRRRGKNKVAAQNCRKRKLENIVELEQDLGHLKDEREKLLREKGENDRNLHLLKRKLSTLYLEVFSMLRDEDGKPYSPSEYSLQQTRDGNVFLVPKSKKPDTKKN
Outline: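 H4IIE-ARE8L cells exposed 1 h to the compound. Nrf2 protein accumulation detected by immunoblot. DMSO (0.5%) served as negative control and MG132 (10 μM) as positive control. Representative of n=3 independent experiments.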

[3] = target: T1, Nuclear factor erythroid 2-related factor 2 (Rattus norvegicus); assay: Induction of NRF2 activation in rat H42E cells expressing ARE8L assessed as reporter transgene activity after 24 hrs by luminescence assay; format: cell-based
Outline: (§2)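 Reporter cells (H4IIE-ARE8L) exposed 24 h to compounds at 0.5% DMSO. Cells washed in PBS, then given 150 µg/mL D-luciferin in PBS for 5 min before reading luminescence. Signal normalised to vehicle-treated cells. The concentration giving a 2-fold rise in reporter activity (CD) was taken from the concentration-response data. Mean ± S.D., n=4.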

[4] = Cytotoxicity against rat H42E cells expressing ARE8L assessed as cellular ATP level after 24 hrs by Celltiter-Glo luminescent cell viability assay; format: cell-based
Outline: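 H4IIE-ARE8L rat hepatoma cells grown in DMEM with 10% FBS, glutamine, HEPES and non-essential amino acids, and exposed 24 h to compounds at 0.5% DMSO. Cellular ATP measured by CellTiter-Glo luminescence and expressed relative to vehicle. Mean ± S.D., n=4.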

[5] = target: Kelch-like ECH-associated protein 1 (Mus musculus) (UniProt Q9Z2X8); assay: Binding affinity to recombinant mouse poly His-tagged Keap1 expressed in Escherichia coli assessed as chemical modification of Cys-288 residue incubated up to 24 hrs by LC-MS/MS analysis; outline: as §1
[6] = target: Kelch-like ECH-associated protein 1 (Mus musculus) (UniProt Q9Z2X8); assay: Binding affinity to recombinant mouse poly His-tagged Keap1 expressed in Escherichia coli assessed as chemical modification of Cys-434 residue incubated up to 24 hrs by LC-MS/MS analysis; outline: as §1
[7] = target: Kelch-like ECH-associated protein 1 (Mus musculus) (UniProt Q9Z2X8); assay: Binding affinity to recombinant mouse poly His-tagged Keap1 expressed in Escherichia coli assessed as chemical modification of Cys-613 residue incubated up to 24 hrs by LC-MS/MS analysis; outline: as §1
[8] = target: Glutathione S-transferase P (Homo sapiens) (UniProt P09211); assay: Binding affinity to recombinant human poly His-tagged GSTP1 expressed in Escherichia coli assessed as chemical modification at Cys-47 at 10:1 compound:protein molar ratio after 1 hr by LC-MS/MS analysis; outline: as §1
[9] = Thiol reactivity using beta-mercaptoethanol assessed as chemical shifts at 25 degC by NMR spectroscopy
[10] = Thiol reactivity using N-acetyl cysteine assessed as chemical shifts at 25 degC by NMR spectroscopy
[11] = target: Kelch-like ECH-associated protein 1 (Mus musculus) (UniProt Q9Z2X8); assay: Binding affinity to recombinant mouse poly His-tagged Keap1 expressed in Escherichia coli assessed as chemical modification of Cys-273 residue incubated up to 24 hrs by LC-MS/MS analysis; outline: as §1
[12] = target: Kelch-like ECH-associated protein 1 (Mus musculus) (UniProt Q9Z2X8); assay: Binding affinity to recombinant mouse poly His-tagged Keap1 expressed in Escherichia coli assessed as chemical modification of Cys-489 residue incubated up to 24 hrs by LC-MS/MS analysis; outline: as §1
[13] = target: T1, Nuclear factor erythroid 2-related factor 2 (Rattus norvegicus); assay: Induction of NRF2 activation in rat H42E cells expressing ARE8L assessed as increase in reporter transgene activity after 24 hrs by luminescence assay; format: cell-based; outline: as §2
[14] = target: Kelch-like ECH-associated protein 1 (Mus musculus) (UniProt Q9Z2X8); assay: Binding affinity to mouse V5-tagged Keap1 expressed in HEK293T cells assessed as chemical modification of Cys-257 residue at 100 uM incubated for by LC-MS/MS analysis; format: cell-based; settings: HEK-293T
Outline: (§3)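 Mouse Keap1-V5 expressed ectopically in HEK293T cells; cells exposed to 100 µM compound for 1 h. Keap1-V5 immunopurified from lysates, free cysteines capped with iodoacetamide, trypsin-digested overnight at 37 °C, then LC-MS/MS. Modification frequency per cysteine from n=4 independent experiments.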

[15] = target: Kelch-like ECH-associated protein 1 (Mus musculus) (UniProt Q9Z2X8); assay: Binding affinity to mouse V5-tagged Keap1 expressed in HEK293T cells assessed as chemical modification of Cys-288 residue at 100 uM incubated for by LC-MS/MS analysis; format: cell-based; settings: HEK-293T; outline: as §3
[16] = target: Kelch-like ECH-associated protein 1 (Mus musculus) (UniProt Q9Z2X8); assay: Binding affinity to mouse V5-tagged Keap1 expressed in HEK293T cells assessed as chemical modification of Cys-489 residue at 100 uM incubated for by LC-MS/MS analysis; format: cell-based; settings: HEK-293T; outline: as §3
[17] = target: Kelch-like ECH-associated protein 1 (Mus musculus) (UniProt Q9Z2X8); assay: Binding affinity to mouse V5-tagged Keap1 expressed in HEK293T cells assessed as chemical modification of Cys-273 residue at 100 uM incubated for by LC-MS/MS analysis; format: cell-based; settings: HEK-293T; outline: as §3
[18] = target: Kelch-like ECH-associated protein 1 (Mus musculus) (UniProt Q9Z2X8); assay: Binding affinity to mouse V5-tagged Keap1 expressed in HEK293T cells assessed as chemical modification of Cys-434 residue at 100 uM incubated for by LC-MS/MS analysis; format: cell-based; settings: HEK-293T; outline: as §3
[19] = target: Glutathione S-transferase P (Homo sapiens) (UniProt P09211); assay: Binding affinity to recombinant human poly His-tagged GSTP1 expressed in Escherichia coli assessed as chemical modification at Cys-47 at 100:1 compound:protein molar ratio after 24 hrs by LC-MS/MS analysis; outline: as §1
[20] = target: Glutathione S-transferase P (Homo sapiens) (UniProt P09211); assay: Binding affinity to recombinant human poly His-tagged GSTP1 expressed in Escherichia coli assessed as chemical modification of Cys-47 residue at 1:1 compound:protein molar ratio after 24 hrs by LC-MS/MS analysis in presence of methyl 2-cyano-3,12-dioxooleana-1,9(11)-dien-28-oate
Outline: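 Competition format. His-tagged human GSTP1 was held on-bead at pH 8.4, 37 °C and pre-incubated 1 h with molar excesses of the competitor. The probe was then added at 1:1 molar ratio for another 24 h, with the competitor kept in the buffer. Cysteines capped with iodoacetamide, followed by tryptic digestion and LC-MS/MS of Cys-47 modification.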

[21] = Thiol reactivity using beta-mercaptoethanol assessed as chemical shifts in presence of triethylamine at 25 degC by NMR spectroscopy

Sequence of Kelch-like ECH-associated protein 1 (Mus musculus) (Q9Z2X8 whole entry): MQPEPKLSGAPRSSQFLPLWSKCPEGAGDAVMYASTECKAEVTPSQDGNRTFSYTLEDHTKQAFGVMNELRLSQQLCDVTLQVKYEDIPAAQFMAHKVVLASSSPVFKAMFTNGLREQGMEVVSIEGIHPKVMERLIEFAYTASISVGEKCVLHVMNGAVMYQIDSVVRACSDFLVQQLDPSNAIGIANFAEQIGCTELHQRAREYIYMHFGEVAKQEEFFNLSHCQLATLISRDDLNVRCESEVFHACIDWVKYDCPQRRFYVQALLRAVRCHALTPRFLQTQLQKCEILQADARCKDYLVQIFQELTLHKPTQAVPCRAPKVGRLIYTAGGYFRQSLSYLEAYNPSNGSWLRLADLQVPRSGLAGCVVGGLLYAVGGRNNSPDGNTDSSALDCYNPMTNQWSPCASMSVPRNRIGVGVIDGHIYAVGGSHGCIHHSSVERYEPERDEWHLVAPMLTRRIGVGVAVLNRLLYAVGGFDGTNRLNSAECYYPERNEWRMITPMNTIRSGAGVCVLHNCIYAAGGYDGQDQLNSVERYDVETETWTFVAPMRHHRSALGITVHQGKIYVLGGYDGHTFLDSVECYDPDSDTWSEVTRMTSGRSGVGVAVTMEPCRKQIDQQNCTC
Sequence of Glutathione S-transferase P (Homo sapiens) (P09211 2-210 limits assumed): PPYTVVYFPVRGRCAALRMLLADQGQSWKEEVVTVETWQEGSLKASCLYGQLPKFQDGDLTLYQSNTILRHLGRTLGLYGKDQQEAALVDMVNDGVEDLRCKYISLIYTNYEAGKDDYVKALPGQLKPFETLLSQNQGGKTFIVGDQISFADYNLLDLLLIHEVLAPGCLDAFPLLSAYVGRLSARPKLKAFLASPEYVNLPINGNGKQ

Which Activity [1] does the source give for COC(=O)[C@]12CCC(C)(C)C[C@H]1[C@H]1C(=O)C=C3[C@@]4(C)C=C(C#N)C(=O)C(C)(C)[C@@H]4CC[C@@]3(C)[C@]1(C)CC2 [BARDOXOLONE METHYL] here?
Its Activity is “inactive”.

What about the Activity [2] of the same compound?
The Activity was “Active”.

What about the CD [3] of the same compound?
Its CD is 0.0005 µM.

What about the IC50 [4] of the same compound?
The IC50 was 1400 nM.

And the Activity [5]?
Its Activity is “inactive”.

And the Activity [6]?
The Activity was “inactive”.

What about the Activity [7] of the same compound?
The Activity was “inactive”.

And the Activity [8]?
The Activity was “Active”.

And the Activity [9]?
The Activity was 5.85 ppm.

And the Activity [10]?
Its Activity is 5.81 ppm.

And the Activity [11]?
Its Activity is “inactive”.

And the Activity [12]?
The Activity was “inactive”.

Which CD [3] does the source give for COC(=O)[C@]12CCC(C)(C)C[C@H]1[C@H]1C(=O)C=C3[C@@]4(C)[C@H]5O[C@H]5C(=O)C(C)(C)[C@@H]4CC[C@@]3(C)[C@]1(C)CC2 here?
The CD was 15.4 µM.

What about the Activity [13] of the same compound?
The Activity was “Dose-dependent effect”.

Which CD [3] does the source give for COC(=O)[C@]12CCC(C)(C)C[C@H]1[C@H]1C(=O)C=C3[C@@]4(C)CCC(=O)C(C)(C)[C@@H]4CC[C@@]3(C)[C@]1(C)CC2 here?
Its CD is 1.2 µM.

Which CD [3] does the source give for COC(=O)[C@]12CCC(C)(C)C[C@H]1[C@H]1C(=O)C=C3[C@@]4(C)C=CC(=O)C(C)(C)[C@@H]4CC[C@@]3(C)[C@]1(C)CC2 here?
The CD was 0.9 µM.

What about the Activity [13] of the same compound?
Its Activity is “Dose-dependent effect”.

What does the source list for COC(=O)[C@]12CCC(C)(C)C[C@H]1[C@H]1C(=O)C=C3[C@@]4(C)[C@H]5O[C@@]5(C#N)C(=O)C(C)(C)[C@@H]4CC[C@@]3(C)[C@]1(C)CC2?
Activity [1]: Dose-dependent effect; CD [3]: 0.002 µM; IC50 [4]: 4300 nM; Activity [5]: Dose-dependent effect; Activity [6]: Dose-dependent effect; Activity [7]: Dose-dependent effect; Activity [14]: Active; Activity [15]: Active; Activity [16]: Active; Activity [17]: Active; Activity [18]: Active; Activity [19]: Active; Activity [20]: inactive; Activity [9]: inactive; Activity [10]: inactive; Activity [21]: 5.15 ppm; Activity [11]: Dose-dependent effect; Activity [12]: Dose-dependent effect

With COC(=O)[C@]12CCC(C)(C)C[C@H]1[C@H]1C(=O)C=C3[C@@]4(C)CC(C#N)C(=O)C(C)(C)[C@@H]4CC[C@@]3(C)[C@]1(C)CC2 (some centres undefined) as the compound, how does the CD [3] read?
Its CD is 0.009 µM.

And the Activity [9]?
The Activity was “inactive”.

And the Activity [21]?
Its Activity is “inactive”.

For COC(=O)[C@]12CCC(C)(C)C[C@H]1[C@H]1C(=O)C=C3[C@@]4(C)CC[C@H](OC(C)=O)C(C)(C)[C@@H]4CC[C@@]3(C)[C@]1(C)CC2, which CD [3] is on record?
The CD was 17.6 µM.
